Screening data: PubChem, several laboratories
S1P1 ag-PAM: agonists and agonism potentiators of human S1P1 receptor. P21453. S1P1 CRE-bla cells, forskolin, beta-lactamase FRET, potentiator mode; S1P1 agonist co-added at EC20, 2 nM; 100% = saturating reference agonist, 0% = basal. activation, % at 9.5 µM. hit rate 0.57% among 56,000. AID 449;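 active = activation above a cutoff set at the mean activation of all tested compounds plus 3 SD, cut at about 54% in these data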;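 also: forskolin at 4 µM as EC80 and the EC20 agonist is SEW2871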
Hsp90 inh: displaces geldanamycin probe from tumor Hsp90. NCI-N417 lysate Hsp90, Cy3B-geldanamycin FP displacement. inhibition, % at 30 µM. hit rate 0.35% among 64,000;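 active = inhibition above 50%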
MK inhibit: inhibitors of Streptococcus pneumoniae mevalonate kinase | purified MK, PK/LDH-coupled NADH absorbance 340 nm | inhibition, % at 10 µM | hit rate 0.48% among 65,000 | AID 555;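 active = ranked among the strongest by inhibition in the single 10 µM screen, a fixed top-ranked set picked for dose follow-up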
Spn DPM-DC inh: S. pneumoniae DPM-DC inhibition; purified DPM-DC, PK/LDH coupled NADH fluorescence; calls only at 10 µM; hit rate 0.49% among 65,000; AID 556;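 active = the 320 compounds with the highest percent inhibition in the single-dose primary screen, excluding strongly autofluorescent ones, cut at about 32% in these data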;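 also: kinetic rate of NADH fluorescence loss reporting ADP formed by the decarboxylase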
S1P3 ag: activates the human S1P3 receptor; Q99500; S1P3 NFAT-BLA reporter cells, agonism, FRET ratio; relative to 1 µM S1P, basal subtracted; activation, % at 4.5 µM; hit rate 0.1% among 60,000;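 active = activation above the screen-wide mean plus 3 SD, cut at about 4.5% in these data, passing the limit was not always enough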
Target sequence (Q99500 whole entry, looked up): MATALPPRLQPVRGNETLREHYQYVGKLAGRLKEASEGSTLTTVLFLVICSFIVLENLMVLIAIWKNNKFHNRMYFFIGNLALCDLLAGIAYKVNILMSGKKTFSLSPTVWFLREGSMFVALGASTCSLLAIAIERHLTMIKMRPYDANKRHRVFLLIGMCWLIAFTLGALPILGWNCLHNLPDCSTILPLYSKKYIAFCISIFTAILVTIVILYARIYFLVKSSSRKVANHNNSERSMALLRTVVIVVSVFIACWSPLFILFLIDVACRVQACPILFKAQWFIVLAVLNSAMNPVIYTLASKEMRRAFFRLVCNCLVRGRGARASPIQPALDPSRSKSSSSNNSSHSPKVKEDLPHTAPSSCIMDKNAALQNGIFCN
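material = human S1P3 NFAT-BLA reporter CHO cells | schedule = 4 h compound at 37 °C, 2 h substrate at RT | measured by = fluorescent BLA substrate, ex 405 nm, em 460/535 nm ratio | controls = 1 µM S1P reference | replication = primary once, confirmation triplicate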
PMK inhibit: inhibitors of Streptococcus pneumoniae phosphomevalonate kinase; purified PMK, PK/LDH-coupled NADH absorbance 340 nm; inhibition, % at 10 µM; hit rate 0.49% among 65,000; AID 539;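 active = top-ranked compounds by inhibition in the single 10 µM screen, taking a fixed number of the strongest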
Numbers stand for hits; - = inactive; . = no result given; + = active, no number. Rows were chosen to be rich in hits. Some 2.2% of all compounds tested hit in one or more screens of this group.

SMILES	S1P1 ag-PAM	Hsp90 inh	MK inhibit	Spn DPM-DC inh	S1P3 ag	PMK inhibit
CCc1c(C)c(C#N)c2nc3ccccc3n2c1Nc1c(C)n(C)n(-c2ccccc2)c1=O	-	-	-	+	-	-
O=C(O)CCCNCc1ccccc1F	.	-	-	-	.	-
C=CCn1c(N)c(C(=O)NCC2CCCO2)c2nc3ccccc3nc21 (stereo not drawn)	-	-	-	.	-	-
COc1ccc(S(=O)(=O)N2CCN(C3CCCCCCC3)CC2)cc1	-	-	-	-	-	29
COc1cc(N)c2nccc(Cl)c2c1	.	-	.	.	.	.
O=c1c2ccccc2nc(SCc2nc(-c3ccccc3)no2)n1-c1ccc(F)cc1	-	-	-	-	-	-
COc1ccc(C(c2nnnn2CC2CCCO2)N2CCN(c3ccccc3)CC2)cc1 (stereo not drawn)	-	-	66	+	-	77
C=C/C(C)=C/[C@@]1(C)SC(=O)C(C)=C1O	.	-	.	.	.	.
COc1cccc(/C=N\n2c(C)nnc2C)c1OC	-	-	-	+	-	-
CC(N)C1CCC(C(=O)Nc2ccncc2)CC1 (stereo not drawn)	.	-	.	.	.	.
Cc1ccc(CC2CC(=O)N(c3cc(C)on3)C2=O)cc1 (stereo not drawn)	-	-	-	-	-	-
CCOc1ccccc1-n1c(SCC(=O)Nc2ccc(CC)cc2)nc2n[nH]c(C)c2c1=N	-	-	-	.	-	25
COc1cc(OC)c(C2CC(=O)N3CN(c4ccc(C)cc4)CSC3=C2C#N)cc1OC (stereo not drawn)	-	-	41	-	-	-
O=c1c(-c2ccc(O)cc2)coc2cc(O)cc(O)c12	.	-	.	.	.	.
O=C(Nc1ccc(-c2nc3ncccc3o2)cc1)c1ccco1	.	-	-	+	-	-
COc1cc(CSc2nnnn2-c2ccc(C)cc2)cc(OC)c1OC	102	-	-	-	-	-
CCN(CC)C(=O)C1CCCN(Cc2ccc(OC)c(C)c2C)C1 (stereo not drawn)	.	.	56	-	.	-
CS(=O)(=O)N(CC(=O)N1CCN(c2ccccc2)CC1)C1CCCCC1	.	-	-	-	-	36
CCOC(=O)N1CCC(n2c(=S)[nH]c3cc(OC)c(OC)cc3c2=O)CC1	.	-	-	-	.	-
CCC1Oc2ccc(C)cc2N(CC(=O)NCCN2CCCCCC2)C1=O (stereo not drawn)	-	-	-	-	-	25
Cn1c(=O)c2c(-c3ccccc3)n(C3CCCCC3)cc2n(C)c1=O	-	-	-	-	13	31
COC(=O)CCCC(=O)Nc1c(F)c(F)c(F)c(F)c1F	-	-	-	-	-	-
Cc1nc2sc(-c3ccccc3)cc2c(=O)n1-n1cccc1	60	-	-	-	-	-
CC(C)(C)NC(=O)Cn1nnc(-c2ccc(Cl)cc2)n1	-	-	-	-	-	-
O=C1c2c(O)cc(O)cc2OC(c2ccc(O)c(O)c2)C1O (stereo not drawn)	.	71	.	.	.	.
SMILES	S1P1 ag-PAM	Hsp90 inh	MK inhibit	Spn DPM-DC inh	S1P3 ag	PMK inhibit
CN1CCN(S(=O)(=O)c2cccc(S(=O)(=O)c3ccc(Cl)c(Cl)c3)c2)CC1	.	.	-	-	.	25
CN(c1ccc(C(=O)N2CCCCC2)cc1)S(C)(=O)=O	-	-	-	-	-	-
CC1(C)C(C=C(Cl)Cl)C1C(=O)N1CCN(c2ccccc2)CC1 (stereo not drawn)	-	-	-	+	-	-
COc1ccc(CNC(=O)CCc2c(C)nc3ncnn3c2C)cc1	-	-	-	-	-	-
COc1ccc2c(c1)CCc1c(C(=O)Nc3ccc(OC)c(OC)c3)noc1-2	104	-	-	-	-	-
CN1C(=O)OC2(C)CCc3ccccc3C12C (stereo not drawn)	-	-	-	-	-	31
Cc1nnc(SCCn2c(N3CCCC(C)C3)nc3c2c(=O)n(C)c(=O)n3C)s1 (stereo not drawn)	-	-	-	-	-	-
O=C(NCc1nnc(SCC(=O)N2CCN(c3ccccc3)CC2)o1)c1ccco1	.	-	42	-	.	-
Cc1ccc(NC(=O)CSc2nnc(Cn3c(=O)sc4ccccc43)n2C)cc1Cl	-	-	-	-	-	29
CC(C)CN(CC(C)C)S(=O)(=O)N1CCC(C(=O)NC2CCCCCCC2)CC1	-	-	-	-	-	30
Clc1ccc(-c2nc3nc4ccccc4nc3n2Cc2ccco2)cc1	80	-	-	-	-	-
CCN(CC)CCCN(Cc1cc2cc3c(cc2[nH]c1=O)OCO3)C(=O)Nc1ccccc1OC	-	-	-	+	-	-
Cc1cc(C(=O)N2CCN(C(c3ccccc3)c3ccccc3)CC2)on1	88	-	-	-	-	-
CCN(CC)CCCN1C(=O)C(=O)/C(=C(/O)c2ccc(OC)c(Cl)c2)C1c1ccco1 (stereo not drawn)	-	-	-	-	-	-
